From paper PMC10515777 (bioRxiv, 2024)
Each block holds one compound with its values, some of them ahead of it.

Experiments:
WT CFTR = WT CFTR (Homo sapiens, UniProt P13569); experiment: Inside-out patch clamp recording of macroscopic currents, WT CFTR; format: biochemical; settings: for change of CFTR currents: enantiomers perfused at 100 M, inside-out patches, 3 mM ATP
Outline: (§1)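 WT, S308A or Y304A CFTR (mutants made by site-directed mutagenesis), C-terminally GFP-tagged in BacMam vector, transfected into CHO cells, then 2% FBS at 30 °C for 2 days. Excised inside-out patches were phosphorylated with 25 units/ml PKA plus 3 mM ATP and held at −30 mV, 25 °C, pH 7.4 NMDG solutions. Fold stimulation is the current ratio with/without perfused compound. Dose-response currents were normalized to pre-titration ATP current and fitted for EC50. Means ± SE of patches.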

S308A CFTR = S308A CFTR (Homo sapiens, UniProt P13569, S308A); experiment: Inside-out patch clamp recording, S308A CFTR; format: biochemical; settings: inside-out patches, 3 mM ATP
Chain of S308A CFTR (P13569 whole entry S308A): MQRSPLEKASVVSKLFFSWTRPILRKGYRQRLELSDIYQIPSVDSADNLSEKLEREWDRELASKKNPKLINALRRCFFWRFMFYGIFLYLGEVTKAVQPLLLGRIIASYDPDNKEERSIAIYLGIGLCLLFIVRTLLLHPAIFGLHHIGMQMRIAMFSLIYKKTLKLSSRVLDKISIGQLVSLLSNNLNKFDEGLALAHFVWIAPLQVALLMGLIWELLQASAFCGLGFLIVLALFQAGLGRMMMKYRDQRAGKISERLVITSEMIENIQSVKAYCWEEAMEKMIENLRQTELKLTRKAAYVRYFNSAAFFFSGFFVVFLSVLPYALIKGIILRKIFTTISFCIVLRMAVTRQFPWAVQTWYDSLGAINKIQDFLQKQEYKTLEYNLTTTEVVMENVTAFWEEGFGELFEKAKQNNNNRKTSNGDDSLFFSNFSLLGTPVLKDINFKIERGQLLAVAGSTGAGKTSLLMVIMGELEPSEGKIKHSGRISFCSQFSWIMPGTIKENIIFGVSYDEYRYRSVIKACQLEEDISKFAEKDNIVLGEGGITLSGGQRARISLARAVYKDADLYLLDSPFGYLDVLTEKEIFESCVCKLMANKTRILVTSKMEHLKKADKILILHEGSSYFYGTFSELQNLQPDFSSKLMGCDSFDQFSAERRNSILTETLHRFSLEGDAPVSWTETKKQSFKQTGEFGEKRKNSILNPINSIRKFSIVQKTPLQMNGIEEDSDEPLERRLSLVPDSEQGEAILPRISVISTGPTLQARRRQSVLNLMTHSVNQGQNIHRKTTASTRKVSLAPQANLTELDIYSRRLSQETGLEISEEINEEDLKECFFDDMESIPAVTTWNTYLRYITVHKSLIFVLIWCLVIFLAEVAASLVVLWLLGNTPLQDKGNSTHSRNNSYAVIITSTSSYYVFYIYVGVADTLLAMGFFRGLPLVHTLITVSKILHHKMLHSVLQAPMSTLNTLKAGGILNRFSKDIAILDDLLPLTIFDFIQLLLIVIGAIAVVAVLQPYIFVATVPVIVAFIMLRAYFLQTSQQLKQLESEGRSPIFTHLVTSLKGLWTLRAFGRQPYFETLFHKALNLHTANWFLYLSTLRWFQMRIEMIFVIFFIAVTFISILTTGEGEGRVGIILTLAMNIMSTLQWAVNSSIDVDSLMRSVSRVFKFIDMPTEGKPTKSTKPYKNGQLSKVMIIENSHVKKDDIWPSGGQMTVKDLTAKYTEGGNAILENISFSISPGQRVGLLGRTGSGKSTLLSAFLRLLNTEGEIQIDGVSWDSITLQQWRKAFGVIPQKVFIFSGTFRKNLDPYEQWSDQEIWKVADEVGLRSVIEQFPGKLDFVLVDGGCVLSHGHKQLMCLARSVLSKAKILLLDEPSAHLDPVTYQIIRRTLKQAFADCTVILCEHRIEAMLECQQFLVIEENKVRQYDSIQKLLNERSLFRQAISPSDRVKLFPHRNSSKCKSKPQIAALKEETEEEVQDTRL
Outline: as §1

Y304A CFTR = Y304A CFTR (Homo sapiens, UniProt P13569, Y304A); experiment: Inside-out patch clamp recording, Y304A CFTR; format: biochemical; settings: inside-out patches, 3 mM ATP
Chain of Y304A CFTR (P13569 whole entry Y304A): as the sequence (P13569 whole entry S308A) above, with Y304A, A308S counted along it
Outline: as §1

[1] = ref [8]; cited from earlier work
[2] = ref [9],[10]; cited from earlier work

Chain of WT CFTR (P13569 whole entry, the tested form may be a part): as the sequence (P13569 whole entry S308A) above, with A308S counted along it

change of CFTR currents (WT CFTR): 0.89 fold
Compound: C[C@H](COc1ccccc1)C(=O)n1nc(N)c2ccc(F)cc21 [(R)-’853, (R)-1-(3-Amino-6-fluoro-1H-indazol-1-yl)-2-methyl-3-phenoxypropan-1-one]

Compound: C[C@@H](COc1ccc(F)cc1)C(=O)n1nc(N)c2ccc(F)cc21 [(S)-SX263, (S)-1-(3-Amino-6-fluoro-1H-indazol-1-yl)-3-(4-fluorophenoxy)-2-methylpropan-1-one]
EC50 (WT CFTR): 136 ± 60 nM

Compound: C[C@@H](COc1ccccc1)C(=O)n1nc(N)c2ccc(F)cc21 [(S)-’853, (S)-1-(3-Amino-6-fluoro-1H-indazol-1-yl)-2-methyl-3-phenoxypropan-1-one]
effect of alanine substitution S308A on compound activity (S308A CFTR): abolished the potentiating effect
effect of alanine substitution Y304A on compound activity (Y304A CFTR): abolished the potentiating effect
EC50 (WT CFTR): 2100 ± 900 nM
change of CFTR currents (WT CFTR): 1.5 fold

Compound: C[C@@H](COc1ccccc1)C(=O)n1nc(N)c2ccc(CO)cc21 [Compound I1408, (S)-1-(3-Amino-6-(hydroxymethyl)-1H-indazol-1-yl)-2-methyl-3-phenoxypropan-1-one]
EC50 (WT CFTR): 93 ± 42 nM

Compound: C[C@H](COc1ccccc1)C(=O)n1ncc2ccc(C(N)=O)cc21 [Compound I1412, (R)-1-(2-Methyl-3-phenoxypropanoyl)-1H-indazole-6-carboxamide]
effect of alanine substitution S308A on compound activity (S308A CFTR): eliminated the activity
effect of alanine substitution Y304A on compound activity (Y304A CFTR): eliminated the activity
IC50 (WT CFTR): 21000 nM

Compound: C[C@H](COc1ccccc1)C(=O)n1nc(N)c2ccc(C(N)=O)cc21 [Compound I1422, (R)-3-Amino-1-(2-methyl-3-phenoxypropanoyl)-1H-indazole-6-carboxamide]
IC50 (WT CFTR): 41000 nM

Compound: CC(C)(C)c1cc(C(C)(C)C)c(NC(=O)c2c[nH]c3ccccc3c2=O)cc1O [Ivacaftor, N-(2,4-di-tert-butyl-5-hydroxyphenyl)-4-oxo-1,4-dihydroquinoline-3-carboxamide]
water solubility [1]: < 0.05 µg/mL
bound to plasma proteins [2]: 99%
